Data set [1] in a line: Genotoxicity in Salmonella typhimurium TA1535 harboring pSK1002 assessed as survival at 0.031 mg/ml in absence of Sprague-Dawley rat liver S9 fraction metabolic activation by SOS/umu assay relative to control. It counts as toxicity. Conditions: salmonella enterica subsp. enterica serovar typhimurium, read-out: Survival. The gist of the method: (§1)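 Survival of S. typhimurium TA1535/pSK1002 exposed to a range of compound concentrations with or without S9 mix in 96-well format. Survival percentage measured as the cytotoxicity arm of the SOS/umu test. Concentrations with survival ≥80% are counted as non-cytotoxic.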

A short description of data set [2]: Genotoxicity in Salmonella typhimurium TA1535 harboring pSK1002 assessed as survival at 0.016 mg/ml in absence of Sprague-Dawley rat liver S9 fraction metabolic activation by SOS/umu assay relative to control. It counts as toxicity. Conditions: salmonella enterica subsp. enterica serovar typhimurium, read-out: Survival. The procedure, abridged: as §1
Data set [3] in a line: Genotoxicity in Salmonella typhimurium TA1535 harboring pSK1002 assessed as survival at 0.008 mg/ml in absence of Sprague-Dawley rat liver S9 fraction metabolic activation by SOS/umu assay relative to control. It is filed as toxicity. To be noted: salmonella enterica subsp. enterica serovar typhimurium, read-out: Survival. The gist of the method: as §1
Data set [4] in a line: Genotoxicity in Salmonella typhimurium TA1535 harboring pSK1002 assessed as survival at 1 mg/ml in presence of Sprague-Dawley rat liver S9 fraction metabolic activation by SOS/umu assay relative to control. Conditions: salmonella enterica subsp. enterica serovar typhimurium, read-out: Survival. It is filed as toxicity, subcellular. The procedure, abridged: as §1
Data set [5] in a line: Genotoxicity in Salmonella typhimurium TA1535 harboring pSK1002 assessed as survival at 0.5 mg/ml in presence of Sprague-Dawley rat liver S9 fraction metabolic activation by SOS/umu assay relative to control. Conditions: salmonella enterica subsp. enterica serovar typhimurium, read-out: Survival. It counts as toxicity, subcellular. The gist of the method:
as §1

Data set [6] can be described thus: Genotoxicity in Salmonella typhimurium TA1535 harboring pSK1002 assessed as survival at 0.25 mg/ml in presence of Sprague-Dawley rat liver S9 fraction metabolic activation by SOS/umu assay relative to control. It is filed as toxicity, subcellular. Conditions: salmonella enterica subsp. enterica serovar typhimurium, read-out: Survival. The procedure, abridged: as §1

The nature of data set [7]: Genotoxicity in Salmonella typhimurium TA1535 harboring pSK1002 assessed as umu gene induction at 0.25 mg/ml in presence of Sprague-Dawley rat liver S9 fraction metabolic activation by SOS/umu assay relative to control. It counts as toxicity, subcellular. Conditions: salmonella enterica subsp. enterica serovar typhimurium, read-out: FC. The procedure, abridged:
(§2)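 umu induction in S. typhimurium TA1535/pSK1002, with or without S9 mix, in 96-well format. β-galactosidase read colorimetrically with ONPG substrate. Output given as relative units and induction factor (IF). The run is valid if positive controls reach IF ≥2. A compound counts as genotoxic at IF ≥2 at a concentration giving ≥80% bacterial survival.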

The nature of data set [8]: Genotoxicity in Salmonella typhimurium TA1535 harboring pSK1002 assessed as umu gene induction at 0.125 mg/ml in presence of Sprague-Dawley rat liver S9 fraction metabolic activation by SOS/umu assay relative to control. It counts as toxicity, subcellular. To be noted: salmonella enterica subsp. enterica serovar typhimurium, read-out: FC. The gist of the method: as §2

The nature of data set [9]: Genotoxicity in Salmonella typhimurium TA1535 harboring pSK1002 assessed as umu gene induction at 0.004 mg/ml in presence of Sprague-Dawley rat liver S9 fraction metabolic activation by SOS/umu assay relative to control. It counts as toxicity, subcellular. To be noted: salmonella enterica subsp. enterica serovar typhimurium, read-out: FC. The gist of the method: as §2

Data set [10] concerns Trypanosoma cruzi. In words: Antitrypanosomal activity against Trypanosoma cruzi MHOM/Pe/2011/Arequipa;DTU 5 bloodstream trypomastigote infected in BALB/c mouse assessed as parasite-free oesophagus in acute phase at 20 mg/kg/day, po administered for 5 consecutive days starting from day 8 post infection followed by cyclophosphamide induced immunosuppression on day 80 post infection measured after day 100 post infection by PCR method relative to control. It is filed as functional. The procedure, abridged:
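Female BALB/c mice (10–12 weeks, three per group) were infected i.p. with 5 × 10^5 Arequipa bloodstream trypomastigotes. Dosing was oral, 20 mg/kg/day for 5 days, as a suspension in 5% DMSO/0.5% HPMC. Cyclophosphamide 200 mg/kg i.p. was given at day 80 pi. At necropsy (day 100) tissues were tested by PCR on the splice leader region (primers TC/TC1, 300 bp). Scored as x/3 mice positive.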

Data set [11] deals with Trypanosoma cruzi. In words: Antitrypanosomal activity against Trypanosoma cruzi MHOM/Pe/2011/Arequipa;DTU 5 bloodstream trypomastigotes infected in BALB/c mouse assessed as decrease in splenomegaly in chronic phase at 20 mg/kg/day, po administered for 5 consecutive days starting from day 70 post infection relative to untreated control. Details: scale not given: the % may be the effect or the level left. It counts as functional. The gist of the method: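 Female BALB/c mice (three per group) were infected i.p. with 5 × 10^5 Arequipa trypomastigotes and dosed orally at 20 mg/kg/day for 5 days in 5% DMSO/0.5% HPMC. Controls were uninfected and vehicle-only groups. At the end of the experiment spleens were weighed and expressed as % of body weight.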

Data set [12] is described as follows: Toxicity in BALB/c mouse infected with Trypanosoma cruzi MHOM/Pe/2011/Arequipa;DTU 5 bloodstream trypomastigote assessed as decrease in serum creatine kinase muscle to brain ratio level in acute phase at 20 mg/kg/day, po administered for 5 consecutive days starting from day 8 post infection and measured on day 100 post infection by biochemical analysis relative to control. It is filed as organism-based. Details: scale not given: the % may be the effect or the level left. To be noted: in vivo. The gist of the method:
(§3)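 Female BALB/c mice (10–12 weeks, 14–20 g; groups of three) were infected i.p. with 5 × 10^5 Arequipa bloodstream trypomastigotes. Dosing was oral at 20 mg/kg/day for 5 days, from day 8 pi (acute) or day 70 pi (chronic), as a 2 mg/ml suspension in 5% DMSO/0.5% HPMC; controls received vehicle. Cyclophosphamide 200 mg/kg i.p. was given at day 80 pi. Serum was collected 2 days post-treatment and at necropsy by cardiac puncture and compared with infected untreated controls.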

Data set [13] in a line: Genotoxicity in Salmonella typhimurium TA1535 harboring pSK1002 assessed as survival at 0.25 mg/ml in absence of Sprague-Dawley rat liver S9 fraction metabolic activation after by SOS/umu assay relative to control. It is filed as toxicity. To be noted: salmonella enterica subsp. enterica serovar typhimurium, read-out: Survival. The procedure, abridged: as §1
Data set [14] can be described thus: Toxicity in BALB/c mouse infected with Trypanosoma cruzi MHOM/Pe/2011/Arequipa;DTU 5 bloodstream trypomastigote assessed as change in serum total bilirubin level in acute phase at 20 mg/kg/day, po administered for 5 consecutive days starting from day 8 post infection and measured on day 100 post infection by biochemical analysis relative to control. It is filed as organism-based. Conditions: in vivo. The gist of the method:
as §3

The nature of data set [15]: Toxicity in BALB/c mouse infected with Trypanosoma cruzi MHOM/Pe/2011/Arequipa;DTU 5 bloodstream trypomastigote assessed as decrease in serum urea level in chronic phase at 20 mg/kg/day, po administered for 5 consecutive days starting from day 70 post infection and measured at day 76 post infection relative to control. It is filed as organism-based. Details: scale not given: the % may be the effect or the level left. Conditions: in vivo. The procedure, abridged: as §3

A short description of data set [16]: Toxicity in BALB/c mouse infected with Trypanosoma cruzi MHOM/Pe/2011/Arequipa;DTU 5 bloodstream trypomastigote assessed as decrease in serum total bilirubin level in chronic phase at 20 mg/kg/day administered for 5 consecutive days starting from […] post infection and measured after 2 days of treatment by biochemical analysis (reference value: 0.25 mg/dl ). It is filed as organism-based. Details: scale not given: the % may be the effect or the level left. To be noted: in vivo, 48 h.

Data set [17] is described as follows: Toxicity in BALB/c mouse infected with Trypanosoma cruzi MHOM/Pe/2011/Arequipa;DTU 5 bloodstream trypomastigote assessed as decrease in serum total bilirubin level in chronic phase at 20 mg/kg/day, po administered for 5 consecutive days starting from day 70 post infection measured on day 100 post infection relative to control. It counts as organism-based. Details: scale not given: the % may be the effect or the level left. To be noted: in vivo. The gist of the method: as §3

The structures appear in SMILES notation.

Regarding `O=C(CCN1CCN(c2ccc(C(F)(F)F)cc2)CC1)c1ccc(O)cc1`, the viability at 0.031 mg/ml in [1] was 112%. The viability at 0.016 mg/ml in [2] is 127%. The viability at 0.008 mg/ml in data set [3] worked out at 133%. Besides, the viability at 1 mg/ml in data set [4] is 216%. Further, the viability at 0.5 mg/ml in [5] came out at 124%. The viability at 0.25 mg/ml is 140% in data set [6] and 149% in data set [13]. In addition, the fold induction at 0.25 mg/ml in data set [7] stood at 0.63. The fold induction at 0.125 mg/ml in data set [8] turned out to be 0.63. Moreover, the fold induction at 0.004 mg/ml in data set [9] is 0.77. For the same compound, the results for the Activity (with Trypanosoma cruzi [10]; with Trypanosoma cruzi [11]; in data set [12]) were 13%, 66% and “<= 30%”, respectively.
Consider `O=C(Cn1ccnc1[N+](=O)[O-])NCc1ccccc1` [BENZNIDAZOLE], for which the Activity in the data set on Trypanosoma cruzi [10] was 25%; in data set [14] it was above 10%; in [15] it was “<= 20%”; in [16], “<= 10%”; in [17], “<= 10%”.
As to `O=C(CCN1CCN(c2ccc(Cl)cc2)CC1)c1ccc(O)cc1`, in [1], the viability at 0.031 mg/ml stood at 107%. Besides, in data set [2], the viability at 0.016 mg/ml was determined as 130%. Also, the viability at 0.008 mg/ml in data set [3] was 128%. For the same compound, the viability at 1 mg/ml in data set [4] was determined as 213%. In addition, the viability at 0.5 mg/ml in [5] came out at 157%. Further, the viability at 0.25 mg/ml in data set [6] was 138%; in data set [13], 152%. In addition, the fold induction at 0.25 mg/ml in data set [7] came out at 0.63. Moreover, the fold induction at 0.125 mg/ml in data set [8] was 0.84. Moreover, the fold induction at 0.004 mg/ml in data set [9] worked out at 0.71. Besides, the Activity is listed as 50% in the data set on Trypanosoma cruzi [10]; 81% with Trypanosoma cruzi [11]; “<= 20%” in data set [12]; above 10% in data set [14]; “<= 30%” in data set [15]; “<= 10%” in data set [16]. The Activity result in [17] is “<= 10%”.
